Experimental data gathered from unrelated publications.
Protocols differ between the studies behind these lines.
Target: Serine/threonine-protein kinase 32B (STK32B, Homo sapiens, UniProt Q9NY57)

Compound | assay | setting | measurement | result
O=C(Nc1cnn(-c2csc(C(=O)NC3COC3)c2)c1)Nc1ccccc1Cl | enzyme activity, inhibitor | 5 µM | remaining activity | 122%
COc1ccc2c(c1)O[C@@H](c1ccc(OC)c(OC)c1)C[C@H]2NC(=O)C1(c2ccc3c(c2)OC(F)(F)O3)CC1 | cell-free assay, competition with immobilised ligand | 1 µM | remaining binding | 100%
Nc1ncnc2occ(-c3ccc(NC(=O)Nc4cc(C(F)(F)F)ccc4F)cc3)c12 | cell-free assay | 20 µM | remaining signal | 0.9%
CN1CC(Oc2cnc(C#N)cc2-c2ccn3nc(NC(=O)C4CC4)cc3c2)C1 | enzyme activity, inhibitor | 1 µM | inhibition | -2%
Cc1ccc(C(=O)Nc2ccc(CN3CCN(C)CC3)c(C(F)(F)F)c2)cc1C#Cc1cnc2cccnn12 | cell-free assay | 23.5 nM | remaining signal | 98%
COc1cc(Cl)c(C(=O)N[C@@H](CN[C@H]2CC[C@@H](N)CC2)Cc2ccc(C#N)cc2)cc1-c1ccc(CN[C@H](C)c2ccc(C)cc2)o1 | enzyme activity, inhibitor | 1 µM | remaining activity | 102%
CC(C)(O)[C@H]1CC[C@H](Nc2ccc3ncc(-c4cccc(C(F)(F)F)c4)n3n2)CC1 | enzyme activity, inhibitor | 1 µM | remaining activity | 96.8%
Cc1sc(C(=O)NC2COC2)cc1-n1cc(NC(=O)Nc2c(F)cccc2Cl)cn1 | enzyme activity, inhibitor | 10 µM | remaining activity | 89.8%
CS(=O)(=O)c1cc(C2(NC(=O)c3cncc4c3cnn4-c3ccc(F)cc3)CC2)ccn1 | cell-free assay, competition with immobilised ligand | 1 µM | remaining binding | 100%
